Bioassay records deposited in PubChem by Broad Institute.
Shown are actives, neighbours in structure and some others; about 0.61% of the full set was active somewhere.
CFTR F508del cor – CFTR F508del correction in bronchial cells; CFBE cells, YFP halide quenching; stimulated with forskolin plus potentiator P3; % fluorescence drop versus neutral controls; activity (quench increase), % at 7.58 µM; AID 720511; 0.36% of 350,000 active;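 active = mean added fluorescence quench of at least 8% versus neutral control, with both replicates also reaching 8%; inconclusive = only one of the mean or replicate conditions met; inactive = mean below 8% and not both replicates reaching 8%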;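 note: cells transiently co-express mutant CFTR-F508del with the halide-sensitive YFP; corrector assay measuring rescue of mutant channel to the surface after 24 h compound exposure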
E-selectin induc – induces E-selectin expression in human endothelial cells. 0.37% of 260,000 active. HUVEC E-selectin immunofluorescence imaging; normalized: neutral wells 0, TNF-alpha wells 100. P16581. activation, % at 7.58 µM;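 active = mean E-selectin-positive cell signal at least 10% of the positive control, reached in at least 60% of replicates, without over 20% cell loss; inconclusive = no rule given, readout overlaps actives, possibly toxicity-flagged; inactive = the rest, including those meeting only one limit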
Target sequence (P16581 whole entry, looked up): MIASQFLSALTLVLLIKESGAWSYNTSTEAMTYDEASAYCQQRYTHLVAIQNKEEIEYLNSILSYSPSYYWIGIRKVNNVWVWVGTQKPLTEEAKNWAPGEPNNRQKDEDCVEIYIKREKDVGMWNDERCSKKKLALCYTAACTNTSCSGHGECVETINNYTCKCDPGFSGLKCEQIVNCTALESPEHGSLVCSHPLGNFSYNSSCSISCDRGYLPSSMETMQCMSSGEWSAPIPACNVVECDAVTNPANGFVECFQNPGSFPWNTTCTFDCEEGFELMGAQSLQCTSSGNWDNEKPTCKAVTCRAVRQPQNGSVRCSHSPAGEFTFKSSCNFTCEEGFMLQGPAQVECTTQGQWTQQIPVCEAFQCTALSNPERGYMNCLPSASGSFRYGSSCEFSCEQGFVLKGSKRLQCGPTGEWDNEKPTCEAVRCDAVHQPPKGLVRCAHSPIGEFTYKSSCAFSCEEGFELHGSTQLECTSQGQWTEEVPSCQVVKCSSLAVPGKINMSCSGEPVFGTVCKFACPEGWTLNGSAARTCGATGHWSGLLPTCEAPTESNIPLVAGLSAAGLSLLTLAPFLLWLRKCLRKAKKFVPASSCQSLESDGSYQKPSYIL
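System: HUVEC, human umbilical vein endothelial cells; quantity: 3,000 cells/well; buffer or medium: EGM-2 medium, gelatin-coated wells; dosing: single-point compound dose; detection: immunofluorescence imaging; evaluation: % PE-positive cells; benchmarks: TNF-alpha, DMSO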
XiGFP reactiv – reactivates the inactive X chromosome in mouse fibroblasts; XiGFP mouse fibroblasts, % GFP-positive cells imaging, 3 d; cells co-treated with 5-aza-dC sensitizer; scaled so ellipticine positive control = 100%; activation, % at 7.58 µM; 0.055% of 360,000 active;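 active = mean normalized replicate activation at least 10% and every replicate at or above 10%; inconclusive = only one of the two criteria met; inactive = mean below 10% and not all replicates reach 10%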
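Assay system – SV40-immortalized XiGFP fibroblast cells, line 68-5-11 · Buffer or medium – DMEM supplemented with 5-aza-dC as sensitizing agent · Dosing – one concentration, pinned · Benchmarks – positive control ellipticine, 6 µM final · Times – 3 days compound exposure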
Hits are given with their value; 0 = inactive; ? = inconclusive; - = no result shown; ! = not active in a repeat.

SMILES	CFTR F508del cor	E-selectin induc	XiGFP reactiv
Cc1cc2ccccc2n1CCNC(=O)c1ccc(S(=O)(=O)N2CCCCC2)cc1	0	93	0
COc1ccc(CC(=O)Nc2nccs2)cc1S(=O)(=O)N1CCOCC1	17	0	0
COc1ccccc1NC(=O)c1ccc(NC(=O)c2nc3nccc(C)n3n2)cc1	0	0	0
CC(=O)c1ccc(N2CCN(c3ncccn3)CC2)c([N+](=O)[O-])c1	0	0	0
C[C@@H]1CN([C@H](C)CO)C(=O)Cc2cc(NC(=O)Nc3ccccc3)ccc2O[C@@H]1CN(C)C	0	46	0
C[C@H]1CN([C@@H](C)CO)C(=O)Cc2cc(NC(=O)CCN3CCOCC3)ccc2O[C@H]1CN(C)S(=O)(=O)c1ccccc1	0	0	0
C[C@H](CO)N1C[C@H](C)[C@@H](CN(C)C(=O)NC2CCCCC2)OCCCC[C@H](C)Oc2ccc(NS(=O)(=O)c3cn(C)cn3)cc2C1=O	0	0	0
CN(C)C(=O)C[C@@H]1C[C@H]2c3cc(NS(=O)(=O)c4ccc(F)cc4)ccc3O[C@H]2[C@H](CO)O1	0	0	0
C[C@@H]1CN([C@H](C)CO)C(=O)Cc2cc(NS(=O)(=O)c3ccc(Cl)cc3)ccc2O[C@H]1CN(C)C(=O)NC1CCCCC1	0	0	0
C[C@H](CO)N1C[C@H](C)[C@@H](CN(C)C)Oc2ccc(NC(=O)Nc3ccccc3)cc2CC1=O	0	0	0
COc1ccccc1NC(=O)Nc1ccc2c(c1)OC[C@H](C)NC[C@@H](C)[C@H](OC)CN(C)C2=O	0	0	0
COC(=O)c1c(CC[C@@H](CO)NC(=O)N2CCC[C@H]2Cn2cc(C3(O)CCCCC3)nn2)oc(C(C)=O)c1C(=O)OC	0	-	-
C[C@H](CO)N1C[C@H](C)[C@@H](CN(C)C(=O)Nc2ccc3c(c2)OCO3)Oc2ccc(NC(=O)c3ccncc3)cc2C1=O	0	-	0
CO[C@H]1CN(C)C(=O)c2ccc(NC(C)=O)cc2OC[C@H](C)N(C(=O)C2CCCCC2)C[C@@H]1C	0	0	0
CNC[C@H]1OCCCC[C@@H](C)Oc2ccc(NC(=O)Nc3cccc4ccccc34)cc2C(=O)N([C@H](C)CO)C[C@H]1C	0	0	0
CCCNC(=O)c1ccc2c(=O)c(O)c(C)[nH]c2c1	0	0	0
CC1(C(=O)NCc2ccccc2)Cc2c(-c3ccccc3)ccnc2O1 (centres undefined)	0	0	0
O=C(O)C[C@H]1CC[C@@H](NC(=O)Nc2ccccc2)[C@H](CO)O1	0	0	0
C[C@H]1CN([C@@H](C)CO)C(=O)Cc2cc(NS(=O)(=O)c3ccccc3)ccc2O[C@H]1CN(C)Cc1ccc(C(F)(F)F)cc1	0	42.0	0
CN1C(=O)c2cc(NC(=O)Cc3ccccc3)ccc2OC[C@@H]2O[C@H](CC(=O)NCc3ccc(Cl)cc3)CC[C@H]21	10.5	0	0
COC1=C(Nc2ccccc2OC)C(=O)c2ccccc2C1=O	0	0	0
CCOc1ccc(S(=O)(=O)n2cnc3ccccc32)cc1	0	-	0
CC(=O)c1ccc(NC(=O)CN2c3cccc4cccc(c34)S2(=O)=O)cc1	0	0	0
COc1ccc2c3c([nH]c2c1)[C@H](CO)NCC31CCN(C(=O)Nc2ccccc2F)CC1	0	0	0
C[C@H](CO)N1C[C@H](C)[C@@H](CN(C)S(=O)(=O)c2cccs2)Oc2ccc(NS(=O)(=O)c3ccc(Cl)cc3)cc2CC1=O	0	98	0
SMILES	CFTR F508del cor	E-selectin induc	XiGFP reactiv
Fc1ccccc1/C=N/NC(=S)Nc1ccc(Cl)cc1Cl	11.9	0	0
CCC(=O)N(C)C[C@@H]1Oc2ncc(C#CCc3ccccc3)cc2C(=O)N([C@@H](C)CO)C[C@@H]1C	0	0	0
O=C1C=C(c2ccc3ncccc3c2)C[C@@H](c2ccc3c(c2)OCO3)C1	9.8	0	0
CC(C)NC(=O)Nc1cccc2c1O[C@H](CN(C)Cc1ccc(Cl)c(Cl)c1)[C@H](C)CN([C@@H](C)CO)C2=O	0	30	0
O=C1c2ccccc2CCC12N=NCC2c1ccc(Br)cc1 (centres undefined)	-	0	-
COc1ccc(C#Cc2ccc3c(c2)O[C@H](CN(C)C(=O)Nc2cccc(OC)c2)[C@@H](C)CN([C@H](C)CO)S3(=O)=O)cc1	0	0	0
CS(=O)(=O)Nc1ccc2c(c1)[C@@H]1C[C@@H](CC(=O)NCC(F)(F)F)O[C@@H](CO)[C@@H]1O2	0	0	0
COc1ccccc1-c1ccc(C2[C@H]3CNC[C@@H]2N3C(=O)Nc2ccccc2Cl)cc1 (some centres undefined)	0	0	0
Cc1ccc(S(=O)(=O)N[C@H]2C=C[C@H](CC(=O)O)O[C@@H]2CO)cc1	0	0	0
CN(C)C(=O)[C@@H]1[C@@H](CO)[C@@H]2Cn3c(cccc3=O)[C@@H]2N1CC1CCCCC1	0	0	0
C[C@H](CO)N1C[C@H](C)[C@@H](CN(C)Cc2ccc(-c3ccccc3)cc2)Oc2ccc(NC(=O)Nc3ccc4c(c3)OCO4)cc2C1=O	0	0	0
C[C@@H]1CN([C@H](C)CO)C(=O)Cc2cc(NS(=O)(=O)c3ccccc3)ccc2O[C@@H]1CN(C)Cc1ccc(C(F)(F)F)cc1	0	46.6	0
O=C(NC1CCCC1)C1C(c2ccc(C(F)(F)F)cc2)=Nc2ccccc2N1C(=O)c1ccccc1 (centres undefined)	0	135.6	0
C[C@H]1CN([C@@H](C)CO)C(=O)c2cccc(NC(=O)Nc3ccc(F)cc3)c2O[C@H]1CN(C)CC1CCCCC1	0	34	0
C[C@@H]1CN([C@@H](C)CO)C(=O)Cc2cc(N(C)C)ccc2O[C@H]1CN(C)Cc1ccc(C(=O)Nc2ccccc2N)cc1	0	0	0
COCCNc1nc(Nc2ccc(C)cc2C)c2sccc2n1	10	0	0
C[C@H]1CN([C@@H](C)CO)C(=O)Cc2cc(NC(=O)CCN3CCOCC3)ccc2O[C@H]1CN(C)S(C)(=O)=O	0	0	0
COC(=O)C1CC23C=CCN4CCC5(c6ccccc6NC15C2C)C43 (centres undefined)	10	0	0
C[C@H](CO)N1C[C@H](C)[C@@H](CN(C)Cc2ccc(Cl)c(Cl)c2)Oc2c(NC(=O)CCCCCC(=O)Nc3ccccc3N)cccc2C1=O	0	324	0
COc1ccc(NC(=O)c2ccc(NC(=O)c3nc4nccc(C)n4n3)cc2)cc1	27	0	0
COc1ccccc1C#Cc1ccc2c(c1)O[C@H](CN(C)Cc1cncnc1)[C@@H](C)CN([C@@H](C)CO)S2(=O)=O	0	0	0
CCC(=O)N(C)C[C@@H]1Oc2ncc(-c3ccc(F)cc3)cc2C(=O)N([C@@H](C)CO)C[C@@H]1C	0	0	0
